Laboratory results taken from ChEMBL document CHEMBL1212887, “Design, synthesis, and biological evaluation of prenylated chalcones as 5-LOX inhibitors” (Bioorg Med Chem, 2010).
pIC50: −log10 of the molar value.

Assays:
MCF7 = test: Cytotoxicity against human MCF7 cells after 24 hrs by MTT assay; type: functional; details: MCF7, 24 h
In short: (§1)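 Cells kept at 37 °C in humidified 5% CO2 and seeded at 5 × 10³ cells/well the day before. They were PBS-washed, given fresh medium, then exposed to test compounds (0.1–100 µM) for 24 h. MTT (5 mg/mL in PBS) was then added for 4 h at 37 °C. Formazan was dissolved in DMSO and OD read at 570 nm. Each concentration was run in three experiments, three replicates each.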

COLO 205 = test: Cytotoxicity against human COLO205 cells after 24 hrs by MTT assay; type: functional; details: COLO 205, 24 h; in short: as §1
[1] = target: 5-lipoxygenase (Solanum tuberosum); test: Inhibition of 5-lipoxygenase
HaCaT = test: Cytotoxicity against human HaCaT cells at up to 100 uM after 24 hrs by MTT assay; type: cell-based; in short: as §1

Row | SMILES | GI50 (MCF7) [µM] | GI50 (COLO 205) [µM] | pIC50 [1] | Activity (HaCaT)
1 | COc1cccc(/C=C/C(=O)c2ccc(OCC=C(C)C)cc2O)c1OC | > 100 | > 100 | < 4.00 | –
2 | COc1ccc(/C=C/C(=O)c2ccc(OCC=C(C)C)cc2O)c(OC)c1OC | > 100 | > 100 | < 4.00 | –
3 | COc1ccc(/C=C/C(=O)c2ccc(OCC=C(C)C)cc2O)cc1OC | > 100 | > 100 | < 4.00 | –
4 | COc1cc(/C=C/C(=O)c2ccc(OCC=C(C)C)cc2O)cc(OC)c1OC | 81 | 96 | < 4.00 | –
5 | COc1ccc(/C=C/C(=O)c2ccc(OCC=C(C)C)cc2OCC=C(C)C)cc1 | 67.5 | 97 | – | –
6 | COc1cccc(/C=C/C(=O)c2ccc(OCC=C(C)C)cc2OCC=C(C)C)c1OC | 73 | 99 | – | –
7 | COc1ccc(/C=C/C(=O)c2ccc(OCC=C(C)C)cc2OCC=C(C)C)c(OC)c1OC | 92 | > 100 | 4.31 | –
8 | COc1ccc(/C=C/C(=O)c2ccc(OCC=C(C)C)cc2OCC=C(C)C)cc1OC | 66.5 | 90 | 5.05 | –
9 | COc1cc(/C=C/C(=O)c2ccc(OCC=C(C)C)cc2OCC=C(C)C)cc(OC)c1OC | 9 | 78 | 5.40 | Non-toxic
10 | COc1ccc(/C=C/C(=O)c2ccc(OCC=C(C)C)cc2O)cc1 | 97.5 | > 100 | < 4.00 | –
